Assay [1] concerns the target T1, Delta-type opioid receptor (Homo sapiens, UniProt P41143). Nature of the assay: Displacement of [3H]DPDPE from delta opioid receptor. An outline of the steps: (§1)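 Competition binding on membranes from transfected cells stably expressing the mu or delta opioid receptor. Radioligands were [3H]DAMGO for mu and [3H]DPDPE for delta.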
Assay [2] addresses Mu-type opioid receptor (Homo sapiens, UniProt P35372). In words: Displacement of [3H]DAMGO from mu opioid receptor. An outline of the steps: as §1
Assay [3] has as its target T1, Delta-type opioid receptor. Nature of the assay: Agonistic efficacy at human delta opioid receptor by [35S]GTP-gammaS binding assay. It is filed as functional. Put shortly: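 Cells expressing human DOR (delta) or rat MOR (mu) incubated with increasing test-compound concentrations and 0.1 nM [35S]GTP-gamma-S in assay buffer, duplicates, 90 min at 30 °C. Stopped by vacuum filtration through GF/B filters pretreated with assay buffer, then four washes with ice-cold 15 mM Tris/120 mM NaCl pH 7.4. Bound radioactivity counted by liquid scintillation after overnight extraction; Emax read as agonist-stimulated binding.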

For assay [4], the target named is Mu-type opioid receptor (Rattus norvegicus, UniProt P33535). In words: Agonistic efficacy at rat mu opioid receptor by [35S]GTPgammaS binding assay.
Mu-type opioid receptor (Rattus norvegicus, UniProt P33535), sequence (P33535 whole entry): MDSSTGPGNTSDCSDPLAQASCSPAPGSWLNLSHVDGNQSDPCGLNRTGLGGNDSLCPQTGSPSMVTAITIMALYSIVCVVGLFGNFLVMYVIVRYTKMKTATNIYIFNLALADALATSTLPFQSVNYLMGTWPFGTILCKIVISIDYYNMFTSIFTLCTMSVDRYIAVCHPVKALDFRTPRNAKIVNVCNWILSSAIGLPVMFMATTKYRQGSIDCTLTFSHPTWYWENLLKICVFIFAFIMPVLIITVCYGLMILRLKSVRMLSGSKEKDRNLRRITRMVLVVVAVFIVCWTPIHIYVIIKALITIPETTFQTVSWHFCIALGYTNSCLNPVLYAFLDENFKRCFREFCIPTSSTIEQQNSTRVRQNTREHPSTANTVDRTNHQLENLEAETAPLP
The target of assay [5] is Delta-type opioid receptor (Mus musculus, UniProt P32300). In words: Activity at delta opioid receptor in mouse vas deferens. It is filed as functional, tissue-based. An outline of the steps:
(§2)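 Isolated tissue bioassays, mouse vas deferens for delta and guinea pig ileum LMMP for mu. Data fitted to the Hill equation by computerized non-linear least squares, giving IC50, relative potency and their standard errors. IC50 is the mean of at least four experiments.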

Assay [6] concerns the target Mu-type opioid receptor (Cavia porcellus, UniProt P97266). Nature of the assay: Activity at mu opioid receptor in longitudinal muscle myenteric plexus from guinea pig ileum. The class given is functional, tissue-based. An outline of the steps: as §2

Here are results for 3 compounds from ChEMBL document CHEMBL1147769 (Bioorg Med Chem Lett, 2006).

Starred links: 1 amine or outer side, 2 acyl side, 3 side chain; linkers in the order of their positions; H or OH if unused. Positions of bridges follow the written chain, without caps; N, C: chain ends. Non-standard residues stand in square brackets, D forms with d. Residues, ends and D or L forms follow the SMILES beside them. Chains are numbered I, II in the order given. NHNH = N(N[*:2])[*:1]

T1 sequence (P41143 whole entry): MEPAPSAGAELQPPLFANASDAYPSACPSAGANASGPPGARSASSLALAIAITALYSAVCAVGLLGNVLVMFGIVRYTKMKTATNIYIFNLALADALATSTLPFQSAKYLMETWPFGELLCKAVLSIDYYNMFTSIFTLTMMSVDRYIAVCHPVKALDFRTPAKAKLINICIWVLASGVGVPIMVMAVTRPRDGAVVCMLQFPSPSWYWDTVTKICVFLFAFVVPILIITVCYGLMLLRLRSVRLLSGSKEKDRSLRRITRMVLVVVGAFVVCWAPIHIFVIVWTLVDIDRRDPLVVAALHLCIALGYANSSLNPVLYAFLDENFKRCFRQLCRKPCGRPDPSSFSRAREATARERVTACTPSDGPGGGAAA
Mu-type opioid receptor (Cavia porcellus, UniProt P97266), sequence (P97266 whole entry): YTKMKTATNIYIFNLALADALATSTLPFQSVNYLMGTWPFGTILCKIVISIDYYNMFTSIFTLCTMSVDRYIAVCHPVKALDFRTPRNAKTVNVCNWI
Delta-type opioid receptor (Mus musculus, UniProt P32300), sequence (P32300 whole entry): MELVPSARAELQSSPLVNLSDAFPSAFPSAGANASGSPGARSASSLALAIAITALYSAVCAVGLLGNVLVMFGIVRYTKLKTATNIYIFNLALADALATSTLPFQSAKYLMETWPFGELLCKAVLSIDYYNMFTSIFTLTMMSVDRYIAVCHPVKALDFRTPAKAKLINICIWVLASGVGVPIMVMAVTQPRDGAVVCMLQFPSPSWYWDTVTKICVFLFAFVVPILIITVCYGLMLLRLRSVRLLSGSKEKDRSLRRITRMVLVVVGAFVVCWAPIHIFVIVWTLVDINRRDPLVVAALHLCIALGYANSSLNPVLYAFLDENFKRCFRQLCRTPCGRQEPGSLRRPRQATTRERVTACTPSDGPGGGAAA
Mu-type opioid receptor (Homo sapiens, UniProt P35372), sequence (P35372 whole entry): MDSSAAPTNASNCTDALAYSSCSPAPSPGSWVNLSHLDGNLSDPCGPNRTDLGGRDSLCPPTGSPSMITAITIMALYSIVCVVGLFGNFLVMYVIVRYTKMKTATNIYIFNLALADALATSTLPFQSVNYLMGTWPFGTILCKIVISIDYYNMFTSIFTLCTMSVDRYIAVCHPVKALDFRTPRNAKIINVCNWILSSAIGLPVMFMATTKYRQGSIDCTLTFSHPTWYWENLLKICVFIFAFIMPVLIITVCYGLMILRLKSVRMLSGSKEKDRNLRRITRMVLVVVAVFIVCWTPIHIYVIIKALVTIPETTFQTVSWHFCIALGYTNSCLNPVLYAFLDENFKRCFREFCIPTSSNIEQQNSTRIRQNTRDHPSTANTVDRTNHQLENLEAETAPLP

Usually IC50 stands for the concentration that gives 50% inhibition. Read a high IC50 as a need for much substance. For orientation: Emax means the size of the effect at its maximum, as opposed to the concentration needed. `N[C@@H](Cc1ccc(O)cc1)C(=O)N[C@@H]1CSSC[C@@H](NC(=O)[C@@H](N)Cc2ccc(O)cc2)C(=O)NCC(=O)N[C@@H](Cc2ccccc2)C(=O)NNC(=O)[C@H](Cc2ccccc2)NC(=O)CNC1=O` (I: H-Y[dC]GF / II: H-Y[dC]GF; disulfide I:2-II:2; linker I:C-II:C via NHNH): the IC50 in assay [1] stood at 0.87 nM; in assay [2], 0.6 nM; in assay [3], 0.87 nM; in assay [4], 0.2 nM; in assay [5], 9.9 nM; in assay [6], 25 nM. This compound also gave an Emax in assay [3] of 100%.

For `C[C@@H](NC(=O)[C@@H](N)Cc1ccc(O)cc1)C(=O)NCC(=O)N[C@@H](Cc1ccccc1)C(=O)NNC(=O)[C@H](Cc1ccccc1)NC(=O)CNC(=O)[C@@H](C)NC(=O)[C@@H](N)Cc1ccc(O)cc1` [BIPHALIN], the maximal response (Emax) in assay [3] came to 27%. In assay [4], this compound came in with an IC50 of 6 nM.

On to `N[C@@H](Cc1ccc(O)cc1)C(=O)N[C@H]1CSSC[C@H](NC(=O)[C@@H](N)Cc2ccc(O)cc2)C(=O)NCC(=O)N[C@@H](Cc2ccccc2)C(=O)NNC(=O)[C@H](Cc2ccccc2)NC(=O)CNC1=O` (I: H-YCGF / II: H-YCGF; disulfide I:2-II:2; linker I:C-II:C via NHNH), for which the IC50 in assay [1] amounted to 53 nM; in assay [2], 130 nM; in assay [3], 260 nM; in assay [4], 120 nM; in assay [5] it was 570 nM; in assay [6] it was 420 nM. Further, in assay [3], the Emax is 58%.
